Data reported in ChEMBL document CHEMBL2401626 (J Med Chem, 2013).
Active and inactive are the calls of the source. The calls are words filed in the database; no cut-off is given here.

Legend:
[1] = target: T1, Amyloid-beta precursor protein (Homo sapiens, UniProt P05067); conditions: at 20 µM
[2] = Antioxidant activity assessed as trolox equivalent of AAPH radical scavenging activity at 10 uM preincubated for 10 mins followed by AAPH challenge measured every min for 120 mins by ORAC-FL assay; assay type: functional
Method in brief: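 Test compound and fluorescein (70 nM final) in 75 mM phosphate buffer pH 7.4, preincubated 10 min at 37 °C, then AAPH (40 mM solution) added. Fluorescence read every minute for 120 min (ex 485/em 520 nm). Curves normalized to buffer blank. […] Triplicate wells, at least three independent runs.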

[3] = target: T1, Amyloid-beta precursor protein
[4] = target: T1, Amyloid-beta precursor protein; assay: Induction of disaggregation of Cu2+-induced amyloid beta (1 to 42) fibril (unknown origin) at 50 uM after 24 hrs by thioflavin T fluorescence assay relative to control
Method in brief: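 Aβ1−42 (25 μM final) in 20 μM HEPES pH 6.6, 150 μM NaCl, preincubated with Cu2+ (25 μM) for 24 h at 37 °C. Compound (50 μM final) then added for another 24 h at 37 °C. Sample diluted into 50 mM glycine−NaOH pH 8.0 with 5 μM ThT; fluorescence read after 5 min at ex 450/em 485 nm.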

[5] = target: T1, Amyloid-beta precursor protein; assay: Induction of disaggregation of self-mediated amyloid beta (1 to 42) fibril (unknown origin) at 25 uM after 24 hrs by transmission electron microscopic analysis
[6] = target: T1, Amyloid-beta precursor protein; assay: Induction of disaggregation of self-mediated amyloid beta (1 to 42) fibril (unknown origin) at 25 uM after 24 hrs by thioflavin T fluorescence assay relative to control
[7] = target: T1, Amyloid-beta precursor protein; assay: Inhibition of Cu2+-induced amyloid beta (1 to 42) aggregation (unknown origin) at 50 uM after 24 hrs by thioflavin T fluorescence assay relative to untreated control
Method in brief: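 Aβ1−42 (25 μM final) in 20 μM HEPES pH 6.6, 150 μM NaCl, with Cu2+ (25 μM final) and compound (50 μM final). Incubated at 37 °C for 24 h, then diluted into 50 mM glycine−NaOH pH 8.0 with 5 μM ThT. Fluorescence read at ex 450/em 485 nm after 5 min; inhibition calculated as (1 − IFi/IFc) × 100 after background subtraction.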

[8] = target: T1, Amyloid-beta precursor protein; assay: Inhibition of amyloid beta (1 to 42) fibril formation (unknown origin) at 20 uM after 24 hrs by transmission electron microscopic analysis
Method in brief: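 Aβ1−42 (25 μM) incubated with compound (20 μM) at 37 °C for 24 h in 10 mM phosphate pH 7.4. Grid loaded for 2 min, stained with 1% uranyl acetate for 2 min, and imaged by TEM.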

[9] = target: T1, Amyloid-beta precursor protein; assay: Induction of disaggregation of Cu2+-induced amyloid beta (1 to 42) fibril (unknown origin) at 50 uM after 24 hrs by transmission electron microscopic analysis
Method in brief: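 Cu2+-induced fibrils formed from Aβ1−42 (25 μM) with Cu2+ (25 μM) at 37 °C for 24 h in HEPES pH 6.6/NaCl, then treated with compound (50 μM) at 37 °C for 24 h. Aliquots placed on carbon-coated grid for 2 min, stained with 1% uranyl acetate for 2 min, and imaged by TEM.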

[10] = Metal chelating activity of the compound assessed as Cu2+ complex formation by Job's method; assay type: functional
Method in brief: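 Job's method: solutions held at constant total compound + CuSO4 concentration with varied mole fraction, in ethanol/HEPES buffer pH 7.4. UV absorbance change plotted against mole fraction; stoichiometry taken from the intersection of the straight lines.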

SH-SY5Y = assay: Antioxidant activity in human SH-SY5Y cells assessed as decrease in t-BuOOH-induced intracellular ROS production at 2.5 to 10 uM incubated for 24 hrs prior to t-BuOOH challenge measured after 30 mins by DCFHDA-based fluorescence assay; assay type: functional, cell-based
Method in brief: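 SH-SY5Y cells (DMEM, 10% FCS, 37 °C, 5% CO2) seeded 1 × 10^4/well and grown 24 h. Compound added for 24 h; Trolox control at 5, 10, 20 μM. Cells are then washed, loaded with 5 μM DCFH-DA in PBS for 30 min, and challenged with 0.1 mM t-BuOOH for 30 min. Fluorescence read at ex 485/em 535 nm. Result is % of control by formula; three independent experiments in sextuplicate.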

[11] = Metal chelating activity of the compound assessed as Zn2+ complex formation at 20 uM after 30 mins by UV-vis spectrometry; assay type: functional
Method in brief: (§1)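 Absorption spectra of compound (20 μM final) alone or with metal salt (40 μM final; CuSO4, FeSO4 or ZnCl2) after 30 min in 20% ethanol/buffer (20 mM HEPES, 150 mM NaCl, pH 7.4). Recorded at room temperature by UV−vis.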

[12] = Metal chelating activity of the compound assessed as Fe2+ complex formation at 20 uM after 30 mins by UV-vis spectrometry; assay type: functional
Method in brief: as §1

[13] = Metal chelating activity of the compound assessed as Cu2+ complex formation at 20 uM after 30 mins by UV-vis spectrometry; assay type: functional
Method in brief: as §1

[14] = target: T1, Amyloid-beta precursor protein; assay: Inhibition of Cu2+-induced amyloid beta (1 to 42) aggregation (unknown origin) at 50 uM after 24 hrs by transmission electron microscopic analysis
Method in brief: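 Aβ1−42 (25 μM) with Cu2+ (25 μM) and compound (50 μM) in HEPES pH 6.6/150 μM NaCl, incubated at 37 °C for 24 h. Aliquots put on carbon-coated grid for 2 min, stained with 1% uranyl acetate for 2 min, and imaged by TEM.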

[15] = Metal chelating activity of the compound assessed as Fe3+ complex formation at 20 uM after 30 mins by UV-vis spectrometry; assay type: functional
Acetylcholinesterase = Acetylcholinesterase (Electrophorus electricus, UniProt O42275); assay: Inhibition of electric eel AChE using acetylthiocholine chloride as substrate preincubated for 15 mins followed by substrate addition measured every 1 min by Ellman's method
Acetylcholinesterase, sequence (O42275 whole entry): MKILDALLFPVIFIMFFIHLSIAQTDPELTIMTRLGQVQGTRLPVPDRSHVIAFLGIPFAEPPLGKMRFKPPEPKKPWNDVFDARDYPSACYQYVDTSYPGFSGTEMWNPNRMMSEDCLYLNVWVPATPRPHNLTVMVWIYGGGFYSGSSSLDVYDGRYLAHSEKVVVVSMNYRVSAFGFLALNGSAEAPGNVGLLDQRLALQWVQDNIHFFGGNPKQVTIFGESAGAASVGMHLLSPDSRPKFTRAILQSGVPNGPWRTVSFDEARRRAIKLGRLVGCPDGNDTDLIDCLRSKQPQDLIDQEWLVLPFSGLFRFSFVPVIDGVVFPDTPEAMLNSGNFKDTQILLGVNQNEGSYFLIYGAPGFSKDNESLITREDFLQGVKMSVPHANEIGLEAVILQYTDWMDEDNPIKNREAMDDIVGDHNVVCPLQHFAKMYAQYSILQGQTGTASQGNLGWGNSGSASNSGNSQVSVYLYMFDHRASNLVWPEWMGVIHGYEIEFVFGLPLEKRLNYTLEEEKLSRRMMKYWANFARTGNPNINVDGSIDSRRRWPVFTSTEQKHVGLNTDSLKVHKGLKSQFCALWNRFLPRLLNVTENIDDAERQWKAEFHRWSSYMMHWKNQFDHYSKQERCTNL
Method in brief: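 Ellman method in 0.1 M potassium phosphate buffer, pH 8.0, 1 mL assay containing DTNB and thiocholine substrate (each 50 μL of 0.01 M stock). Enzyme (AChE stock 2.0 units/mL) preincubated with compound 15 min at 37 °C, then substrate added. A412 read at 1 min intervals at 37 °C. Each concentration in triplicate. IC50 from at least three experiments.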

[16] = Permeability of the compound at 100 ug/mL after 10 hrs by PAMPA; assay type: ADME; conditions: read-out: permeability
Method in brief: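 PAMPA-BBB: filter coated with porcine brain lipid in dodecane (20 mg/mL); acceptor is PBS/EtOH 7:3. Compound taken from 5 mg/mL DMSO stock and diluted to 100 μg/mL final in PBS/EtOH, then incubated 10 h at 25 °C. Acceptor concentration measured by UV at five wavelengths, four wells, at least three runs; Pe calculated by equation.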

T1 sequence (P05067 whole entry): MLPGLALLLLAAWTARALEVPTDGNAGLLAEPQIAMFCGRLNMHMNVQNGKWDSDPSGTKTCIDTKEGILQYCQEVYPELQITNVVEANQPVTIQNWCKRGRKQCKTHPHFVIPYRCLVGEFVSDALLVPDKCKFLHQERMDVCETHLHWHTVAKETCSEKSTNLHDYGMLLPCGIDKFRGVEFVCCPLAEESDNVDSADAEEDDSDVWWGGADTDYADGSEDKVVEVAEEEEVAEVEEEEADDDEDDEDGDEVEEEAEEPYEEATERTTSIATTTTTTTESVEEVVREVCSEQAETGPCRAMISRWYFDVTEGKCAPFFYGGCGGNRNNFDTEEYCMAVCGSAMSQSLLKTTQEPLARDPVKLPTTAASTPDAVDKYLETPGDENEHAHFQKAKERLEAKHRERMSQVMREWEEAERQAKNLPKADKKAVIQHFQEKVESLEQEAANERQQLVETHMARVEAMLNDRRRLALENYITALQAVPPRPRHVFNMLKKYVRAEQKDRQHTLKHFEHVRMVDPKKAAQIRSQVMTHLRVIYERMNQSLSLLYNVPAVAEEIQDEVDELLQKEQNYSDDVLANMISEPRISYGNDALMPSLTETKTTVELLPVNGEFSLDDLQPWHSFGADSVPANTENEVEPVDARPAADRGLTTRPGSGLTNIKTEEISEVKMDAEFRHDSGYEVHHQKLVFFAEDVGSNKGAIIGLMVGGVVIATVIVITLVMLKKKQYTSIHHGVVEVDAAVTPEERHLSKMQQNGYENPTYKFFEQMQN

Row | SMILES | inhibition [1] | IC50 [3] | Activity [2] | further results
1 | CN(C)c1ccc(/C=C/c2ccc(NCc3cc(N(C)C)ccc3O)cc2)cc1 | 69.1% | 10.7 µM | 3.86 equiv | –
2 | Oc1c(I)cc(Cl)c2cccnc12 | 37.8% | – | – | Activity [4]: 41%; Activity [5]: Active; Activity [6]: 16.5%; inhibition [7]: 70.9%
3 | CN(C)c1ccccc1CNc1ccc(/C=C/c2cc(O)cc(O)c2)cc1 | 62.4% | 14.2 µM | 3.57 equiv | –
4 | CN(C)c1ccc(O)c(CNc2ccc(/C=C/c3cc(O)cc(O)c3)cc2)c1 | 78.1% | – | 4.7 equiv | inhibition [8]: Active; Activity [9]: Active; Activity [10]: Active; Activity (SH-SY5Y): Active; Activity [11]: Active; Activity [4]: 85.9%; Activity [12]: Active; Activity [13]: Active; inhibition [14]: Active; Activity [5]: Active; Activity [15]: Active; Activity [6]: 82%; inhibition [7]: 94.2%
5 | Oc1cc(O)cc(/C=C/c2ccc(NCc3cccc(O)c3O)cc2)c1 | 78.8% | 7.87 µM | 3.26 equiv | –
6 | C#CCN[C@@H]1CCc2ccc(OC(=O)N(C)CC)cc21 [LADOSTIGIL] | – | – | – | IC50 (Acetylcholinesterase): 50 µM
7 | CN(C)c1ccc(O)c(CNc2ccc(/C=C/c3cc(O)cc(O)c3)cc2)c1.Cl | – | – | – | Papp at 10 h, 100 ug/mL [16]: 25.5 nm/s
8 | O=[N+]([O-])c1ccc(O)c(CNc2ccc(/C=C/c3cc(O)cc(O)c3)cc2)c1 | 71.5% | 7.06 µM | 4.23 equiv | –
9 | Oc1ccc(/C=C/c2cc(O)cc(O)c2)cc1 | 69.7% | – | – | Activity [4]: 86.4%; Activity [5]: Active; Activity [6]: 61%; inhibition [7]: 78.9%
10 | COc1cc(/C=C/c2ccc(NCc3cc(N(C)C)ccc3O)cc2)cc(OC)c1.Cl | – | – | – | Papp at 10 h, 100 ug/mL [16]: 71.3 nm/s
11 | COc1cc(/C=C/c2ccc(NCc3cc(N(C)C)ccc3O)cc2)cc(OC)c1 | 79.5% | – | 4.72 equiv | inhibition [8]: Active; Activity [9]: Active; Activity [10]: Active; Activity (SH-SY5Y): Active; Activity [11]: Active; Activity [4]: 88.8%; Activity [12]: Active; Activity [13]: Active; inhibition [14]: Active; Activity [5]: Active; Activity [15]: Active; Activity [6]: 67%; inhibition [7]: 87.5%
12 | COc1cc(/C=C/c2ccc(NCc3cc[nH]c3)cc2)cc(OC)c1 | 13.6% | – | 3.51 equiv | –
13 | COc1ccc(/C=C/c2ccc(NCc3cc(N(C)C)ccc3O)cc2)cc1 | 71.2% | 12.2 µM | 2.37 equiv | –
14 | Oc1cc(O)cc(/C=C/c2ccc(NCc3ccccc3O)cc2)c1 | 68.1% | 10.2 µM | 6.27 equiv | –

Continued, in another order:

Row | inhibition [1] | IC50 [3] | SMILES | Activity [2] | further results
15 | 20.7% | – | COc1cc(/C=C/c2ccc(NCc3ccccc3O)cc2)cc(OC)c1 | 3.67 equiv | –
16 | 6.9% | – | COc1cc(/C=C/c2ccc(NCc3ccccc3OC)cc2)cc(OC)c1 | 3.67 equiv | –
17 | 18.1% | – | COc1cc(/C=C/c2ccc(NCc3cccc(OC)c3O)cc2)cc(OC)c1 | 4.54 equiv | –
18 | 67% | 10.3 µM | COc1cc(/C=C/c2ccc(NCc3cc(NCC(C)C)ccc3O)cc2)cc(OC)c1 | 4.51 equiv | –
19 | 46.5% | – | COc1cc(/C=C/c2ccc(NCc3cc([N+](=O)[O-])ccc3O)cc2)cc(OC)c1 | 2.51 equiv | –
20 | 62.5% | 13.1 µM | CCCNc1ccc(O)c(CNc2ccc(/C=C/c3cc(OC)cc(OC)c3)cc2)c1 | 2.91 equiv | –
21 | 3.98% | – | COc1cc(/C=C/c2ccc(NCc3ccc(OC)cc3O)cc2)cc(OC)c1 | 3.32 equiv | –
22 | 24.1% | – | COc1cc(/C=C/c2ccc(NCc3c[nH]c4ccccc34)cc2)cc(OC)c1 | 3.67 equiv | –
23 | 31.3% | – | COc1cc(/C=C/c2ccc(NCc3cc(Cl)ccc3O)cc2)cc(OC)c1 | 4.12 equiv | –
24 | 7.17% | – | COc1cc(/C=C/c2ccc(NCc3ccccc3N(C)C)cc2)cc(OC)c1 | 5.87 equiv | –
25 | 50.2% | 18.4 µM | COc1cc(/C=C/c2ccc(NCc3cc(NC(C)C)ccc3O)cc2)cc(OC)c1 | 2.73 equiv | –
